Assay outcomes (PubChem BioAssay)
Rows were chosen to be rich in hits. Some 3.7% of all compounds tested hit in one or more screens of this group.
KCNK3 inh: human KCNK3 channel inhibition, primary screen; hit rate 0.84% among 340,000; CHO-KCNK3 thallium flux, FluxOR fluorescence; hits give low values; AID 602410; O14649; B-score at 10 µM;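 active = B-score under library mean minus 4 SD, starting fluorescence ratio at most library mean plus 5 SD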;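 note: more negative B-score means stronger inhibition of thallium flux through KCNK3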
KCNQ1 block: blocks the human KCNQ1 potassium channel | P51787 | CHO-K1 KCNQ1, FluxOR thallium flux fluorescence; hits give high values | B-score at 10 µM | hit rate 1.3% among 310,000 | AID 2642;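 active = compounds whose thallium flux B-score, printed positive for inhibition, exceeds three library SD while starting fluorescence stays within three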;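 note: channel opened by potassium depolarization with thallium stimulus after 20 min compound exposure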
Kir21 block: Kir2.1 (mouse) channel inhibition; HEK293-Kir2.1, FluxOR thallium flux fluorescence; hits give low values; hit rate 0.85% among 310,000; B-score at 10 µM; P35561; AID 1672;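 active = fluorescence ratio B-score at or below minus 3 SD of library scores, with starting-brightness B-score within 2 SD, cut at about -4.2 in these data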;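 note: channel flux triggered by added potassium and thallium sulfate stimulus; B-score of peak minus minimum fluorescence over baseline after thallium stimulus; more negative B-score means stronger Kir2.1 block with less thallium influx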
KCNK9 block: inhibitors of human KCNK9 two-pore domain potassium channel; Q9NPC2; HEK293 KCNK9, FluxOR thallium flux fluorescence; hits give low values; B-score at 10 µM; hit rate 1.2% among 310,000; AID 488922;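 active = ratio B-score over 3 SD below the library mean, with starting fluorescence within 5 SD of its mean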;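 note: negative B-score means less thallium flux so channel inhibition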
hERG protect: hERG (human) protection from proarrhythmic block. Q12809. CHO-hERG, FluxOR thallium flux, dofetilide IC70 present. activation (rescue from dofetilide block), less the hit threshold, % at 10 µM. hit rate 0.51% among 310,000. AID 1511;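 active = activation above the mean of controls blocked by dofetilide plus 5 SD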;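 note: thallium influx through hERG after potassium depolarization seen as dye fluorescence rise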
KCNQ1 act: potentiators or activators of human KCNQ1 potassium channel; CHO-K1 KCNQ1, thallium flux FluxOR fluorescence; hits give high values; B-score at 10 µM; P51787; hit rate 0.35% among 310,000;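 active = fluorescence ratio B-score, a plate-corrected score, at least three library SD, with initial intensity B-score within 5 SD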
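System: CHO-K1 cells stably expressing KCNQ1 / Medium: assay buffer for compound exposure, DMSO matched across wells / Reagent: thallium- and potassium-containing depolarizing buffer / Compound: one concentration, matched DMSO / Incubation: 20 min compound pretreatment at room temperature / Measured by: kinetic FluxOR fluorescence, 10 s baseline plus 110 s post-stimulus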
* hit, by the source's call; i = inactive; · = no result shown.

SMILES | KCNK3 inh | KCNQ1 block | Kir21 block | KCNK9 block | hERG protect | KCNQ1 act
O=S(=O)(c1cccc(-c2nnc(SCc3ccc(Cl)cc3)o2)c1)N1CCCCC1 | i | i | 0.34 | -7.2* | -6 | i
CCSc1nc(C2CC2)cc(-c2ccco2)c1C#N | i | i | 0.32 | i | -12 | i
Nn1c(SCC(=O)Nc2ccccc2)nnc1C1CCCCC1 | i | i | -1.4 | i | -7 | i
CC(C)(C)Cc1nnc(NC(=O)c2ccco2)s1 | i | i | -1.3 | i | 18* | i
CCn1cc(CCCC(=O)NCc2ccccc2OC)c2ccccc21 | i | i | -1.7 | i | -3 | i
CC1CCN(Cc2c(C#N)c3ccccc3n2C)CC1 | i | i | -2 | i | -8 | i
C=CCn1c(SCC(O)Cn2c3ccccc3c3ccccc32)nnc1-c1ccco1 (centres undefined) | i | i | 0.01 | -7.2* | -9 | i
COCCCNC(=O)c1cn(-c2cccc(OC)c2)c(=O)c2ccccc12 | i | i | -1 | i | -1 | i
Cc1ccc(NC(=O)CSCC(=O)NNC(=O)c2nn(C)c(=O)c3ccccc23)cc1 | i | · | · | · | · | ·
S=c1[nH]nc(-c2ccc(Cl)cc2)n1CCCN1CCOCC1 | i | i | 0.13 | i | -19 | i
N#Cc1c(C(F)(F)F)cc(-c2ccc(Cl)cc2)[nH]c1=O | i | i | 0.63 | i | -3 | i
CCOC(=O)C1(CCOc2ccccc2)CCN(Cc2cccs2)CC1 | i | i | -5* | i | -11 | i
COc1ccc(-n2c(-c3ccc(Br)cc3)c[n+]3c2CCc2ccccc2-3)cc1 | i | 10* | -5.9* | i | -25 | i
CCOC(=O)N1CCC(NC(=O)CSCc2nc(-c3ccccc3Cl)oc2C)CC1 | i | i | 0.1 | i | -3 | i
Cc1ccc(C(=O)c2no[n+]([O-])c2C(=O)c2ccc(C)cc2)cc1 | i | i | -7.9* | i | -26 | i
CN(C)Cc1ccccc1Sc1cccc2ccccc12 | i | i | -5.3* | i | -8 | i
COc1cc2c(cc1NC(=O)CSc1nnc(COc3ccc(Cl)cc3)n1C)oc1ccccc12 | i | i | 0.63 | i | -6 | 11*
COc1ccccc1NS(=O)(=O)c1ccc(O)c(C(N)=O)c1 | i | i | -4.2* | i | 2 | i
Cc1ccccc1NC1=NC(=S)N(c2ccccc2)C12CCCCC2 | i | i | 0.32 | i | 12* | 15*
CCCCNCCOCCOc1ccccc1-c1ccccc1 | i | i | -10* | i | -3 | i
CC1CCN(C(=O)Cn2nnc(-c3ccc(C(C)C)cc3)n2)CC1 | i | i | 0.73 | i | -7 | i
Cn1cc(/C=C2\SC(=O)NC2=S)c2ccccc21 | i | i | -2.1 | i | 16* | i
O=[N+]([O-])c1cccc(SSc2cccc([N+](=O)[O-])c2)c1 | i | · | · | · | · | ·
Cc1cccc(-n2c(C)cc(C=C3C(=O)c4ccccc4C3=O)c2C)c1 | i | 6* | 1.1 | i | -4 | i
COc1ccc(C)cc1NC(=O)CCS(=O)(=O)c1ccc2c(c1)oc(=O)n2C | i | i | 0.17 | i | -7 | i
SMILES | KCNK3 inh | KCNQ1 block | Kir21 block | KCNK9 block | hERG protect | KCNQ1 act
COC(=O)[C@]1(C)N[C@H](c2ccc(-c3cccc(Cl)c3)cc2)[C@@H]2C(=O)N(C)C(=O)[C@@H]21 | i | · | · | · | · | ·
Cc1noc(C)c1CSc1nc2ccccc2n1CCc1ccccc1 | i | i | -7.2* | i | -15 | i
O=C(Nc1nc(=O)c2ccccc2s1)c1ccccc1 | i | i | 0.16 | i | 3 | 11*
Cc1cc(NC(=O)Cn2cc(C(F)(F)F)cc(Cl)c2=O)no1 | i | i | -0.95 | i | -12 | i
O=C(Nc1cccc(NC(=O)c2ccco2)c1)c1ccccc1 | i | i | 0.22 | -7.6* | -10 | i
O=[N+]([O-])c1cc(S(=O)(=O)N2CCCCC2)ccc1NCCCN1CCOCC1 | i | i | -0.51 | i | -6 | i
COc1ccc(/C=N/Nc2cc(C)nc3ccccc23)cc1 | i | i | -6.6* | i | -17 | i
C=CC[n+]1c(/C=C/c2ccc(OC(C)=O)c(OC)c2)ccc2ccccc21 | i | i | -0.06 | i | -7 | 12*
COCCNCCCCOc1ccccc1-c1ccccc1 | i | i | -6.3* | i | -2 | i
CCOc1cc(/C=C(\C#N)C(=O)Nc2cccc(C(=O)O)c2)ccc1OCc1ccccc1Cl | i | 6* | 1.9 | i | -17 | i
CCOc1cccc2sc(N(CCN(C)C)C(=O)c3cc4ccccc4cc3OC)nc12 | i | 9* | -1.6 | i | -11 | i
Cc1ccc(NC(=O)CSCC(=O)NNC(=O)c2ccoc2C)cc1 | i | i | 0.05 | i | -11 | i
CCCCC(=Nc1ccccc1OC)C1=C(O)CC(c2ccccc2)CC1=O (centres undefined) | i | 7* | -1.5 | i | -12 | i
CC(=O)Nc1cccc2ccc(O)cc12 | i | · | · | · | · | ·
Cc1c(C(=O)c2no[n+]([O-])c2C(=O)c2cnn(C)c2C)cnn1C | i | 6* | -0.01 | i | -9 | i
CS(=O)(=O)n1nc(-c2ccc(Cl)cc2)nc1N | i | i | 0.73 | i | -8 | i
Cc1ccc2nc(NC(=O)CN3C(=O)NC4(CCCCC4)C3=O)sc2c1 | i | i | 0.17 | i | -16 | i
CC(=O)COc1ccc2c(C)c(C)c(=O)oc2c1 | i | i | -0.4 | i | -2 | i
CCOc1cc(S(=O)(=O)NCc2ccccn2)c(C)cc1C | · | i | -4.7* | i | -13 | i
O=C(NCc1ccccn1)C1Nc2ccc(C(F)(F)F)cc2C2C=CCC12 (centres undefined) | i | i | 0.2 | i | -5 | i
Cc1cc(C)c(S(=O)(=O)c2ccccc2C)c(N(C)C)n1 | i | i | -1.9 | i | -6 | i
COc1ccc(Cc2nn3c(-c4ccccc4Br)nnc3s2)cc1 | i | i | 1.5 | i | -4 | i
NS(=O)(=O)c1ccc(CCNC(=O)COC(=O)CC(c2ccccc2)c2ccccc2)cc1 | i | i | -5.1* | i | -11 | i
